This note sets out measurements from ChEMBL document CHEMBL1121732, “Synthesis and pharmacological activity of thiohexital enantiomers” (J Med Chem, 1981).

Data set [1] deals with Mus musculus. Nature of the data set: Evaluation for duration of recovery tremors after administration of dose. Type of data set: functional. The procedure, abridged: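 Groups of 40 male CF-1 mice, each given its compound's AD50 dose ip. Recovery tremors recorded for incidence, duration in minutes and graded severity.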
A short description of data set [2]: Ratio of LD50 to AD50 after intraperitoneal administration. Type of data set: ADME. The settings on record: ip; read-out: Therapeutic index. An outline of the steps:
(§1)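 Therapeutic index, LD50/AD50. Both values from Litchfield-Wilcoxon curves in male CF-1 mice, 10 per dose, ≥4 doses. […] Dosing ip or iv (caudal vein), 20 mL/kg saline vehicle after 0.1 M NaOH.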

In data set [3] the test system is Mus musculus. Nature of the data set: Evaluation for the onset of action of intraperitoneal administration of dose. The class given is functional.
Data set [4] in a line: Potency ratio of compound to that of racemate was measured after intraperitoneal administration. Type of data set: functional. The procedure, abridged:
(§2)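 Potency relative to the racemate, the standard, from Litchfield-Wilcoxon dose-response curves (≥4 doses, 10 male CF-1 mice each) for loss of righting reflex. Dosing ip or iv (caudal vein) at 20 mL/kg in saline after dissolving in 0.1 M NaOH.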

A short description of data set [5]: Potency ratio of compound was measured after intraperitoneal administration; More potent. Type of data set: functional. The procedure, abridged: as §2
The subject of data set [6] is Mus musculus. Put plainly: (§3) The median anesthetic dose evaluated after intraperitoneal administration in barbiturates. Type of data set: functional. An outline of the steps:
(§4)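 Male CF-1 mice (29.5 ± 2.5 g). Drug dissolved in 0.1 M aqueous NaOH (monosodium salt), diluted with saline, dosed at 20 mL/kg ip or iv via caudal vein; weights as free acid. Anesthesia = loss of righting reflex (no recovery from back within 1 min). AD50 with 95% confidence limits by Litchfield-Wilcoxon; ≥4 doses giving 10-90% response, 10 mice per dose.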

A short description of data set [7]: Potency ratio of compound to that of racemate was measured after intravenous administration; More potent. Type of data set: functional. The procedure, abridged: as §2
Data set [8] relates to Mus musculus. Nature of the data set: The median anesthetic dose evaluated after intravenous administration in barbiturates. The class given is functional. The procedure, abridged: as §4
The subject of data set [9] is Mus musculus. Nature of the data set: Evaluation for the duration of action of intraperitoneal administration of dose. Type of data set: functional.
Data set [10] can be described thus: The median lethal dose evaluated after intraperitoneal administration in barbiturates. The class given is ADME. The following applies: ip. The procedure, abridged:
(§5)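 Male CF-1 mice (29.5 ± 2.5 g). Drug dissolved in 0.1 M aqueous NaOH, diluted with saline, 20 mL/kg ip or iv (caudal vein); doses as free acid. Lethality scored over 24 h. LD50 with 95% confidence limits by Litchfield-Wilcoxon from ≥4 doses giving 10-90% response, 10 mice per dose.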

Data set [11] in a line: The median lethal dose evaluated after intravenous administration in barbiturates. Type of data set: ADME. An outline of the steps:
as §5

Data set [12] is described as follows: Ratio of LD50 to AD50 after intravenous administration. The class given is ADME. An outline of the steps:
as §1

Data set [13] can be described thus: Potency ratio of slower rate (LD50) to that of faster rate (LD50). Type of data set: functional. An outline of the steps:
(§6)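 Racemate given iv via caudal vein at 20 mL/kg, either fast (about 0.5 s) or slower (about 3.0 s) injection. […] Slow-rate value compared with fast-rate value.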

Data set [14] can be described thus: (§7) Evaluation after intravenous injection at faster rate (0.5 s). The class given is ADME, organism-based. The following applies: mouse, in vivo.
The nature of data set [15]: Potency ratio of slower rate (AD50) to that of faster rate (AD50). The class given is functional. An outline of the steps: as §6
Data set [16] deals with Mus musculus. Described as §7. Type of data set: functional. The procedure, abridged:
as §4

Data set [17] in a line: Potency ratio of compound was measured after intravenous administration. Type of data set: functional. An outline of the steps:
as §2

Data set [18] can be described thus: as §3. The class given is functional. The settings on record: ip. An outline of the steps:
as §4

Structures are written as SMILES. Where “and” joins values, the source holds several entries; their conditions need not be identical. Equal entries are not always repeated.

For the molecule `C=CCC1([C@@H](C)C#CCC)C(=O)NC(=S)NC1=O`, the Duration in the data set on Mus musculus [1] worked out at 5.4 min; with Mus musculus [9], 12.15 min. For the same molecule, the selectivity ratio in data set [2] worked out at 3.2. For the same molecule, the Onset of action in the data set with Mus musculus [3] amounted to 3.49 min. Besides, the figures for the Potency ratio in data set [4], in [5] and in [7] were 1.06, 1.37 and 1.61, respectively. Also, the AD50 turned out to be 18.8 mg/kg in the data set on Mus musculus [6] and 12.3 mg/kg with Mus musculus [8]. In addition, the LD50 (in general, the dose expected to kill half of the subjects tested) in data set [10] was 59.8 mg/kg.

As to `C=CCC1(C(C)C#CCC)C(=O)NC(=S)NC1=O` (racemic) [RAC THIOHEXITAL], the figures for the Duration with Mus musculus [1] and in the data set with Mus musculus [9] were 5.8 min and 12.36 min, respectively. The LD50 turned out to be 53.5 mg/kg in data set [11] and 31.5 mg/kg in data set [14]. Besides, the Therapeutic index in data set [12] was 3.4. Also, the results for the selectivity ratio in [12] (read-out: Therapeutic index) and in data set [2] were 2.7 and 2.5, respectively. Also, the Potency ratio worked out at 1.7 in [13] and 2.15 in data set [15]. The Onset of action in the data set with Mus musculus [3] is 3.69 min. Further, the AD50 in the data set on Mus musculus [6] is 25.8 mg/kg; with Mus musculus [8], 19.8 mg/kg; with Mus musculus [16] it was 9.2 mg/kg.

`C=CCC1([C@H](C)C#CCC)C(=O)NC(=S)NC1=O` returned a Duration in the data set with Mus musculus [1] of 6.2 min. In data set [2], the selectivity ratio came out at 2.4. Further, the Potency ratio in data set [4] was 1.06 and 1.04; in data set [17], 1.22. Besides, the LD50 in data set [18] was found to be 66.1 mg/kg. Moreover, the figures for the AD50 with Mus musculus [6] and in the data set with Mus musculus [8] were 27.3 mg/kg and 24.1 mg/kg, respectively.
